Reference: ChEMBL document CHEMBL1153403, “Design, synthesis, and evaluation of novel fluoroquinolone-aminoglycoside hybrid antibiotics” (J Med Chem, 2009)
Converted amounts (≈) assume the structure as drawn.

Experiments:
[1] = tested on: Escherichia coli; assay: Antibacterial activity against kanamycin-resistant Escherichia coli AG100A expressing aminoglycosides resistant APH(3')-1 enzyme by double-microdilution method; type: functional
[2] = tested on: Escherichia coli; assay: Antibacterial activity against aminoglycosides-resistant Escherichia coli XL1-blue harboring pET9d expressing APH(3')-1a enzyme by double-microdilution method; type: functional
[3] = tested on: Escherichia coli; assay: Resistance index, MIC for aminoglycosides-resistant Escherichia coli XL1-blue harboring pET9d expressing APH(3')-1a enzyme to MIC for Escherichia coli XL1-blue; type: functional
Method in brief: (§1)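 Ratio of MIC on the plasmid-bearing resistant strain to MIC on its background strain (pETSACG1 vs BL21; pET9d or pSF815 vs XL1 blue). MICs by NCCLS double microdilution from starting concentrations of 384 and 1.5 µg/mL, in duplicate, two to four experiments.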

[4] = tested on: Escherichia coli; assay: Antibacterial activity against aminoglycosides-resistant Escherichia coli BL21 harboring pETSACG1 expressing APH(3')-3a enzyme by double-microdilution method; type: functional
[5] = tested on: Escherichia coli; assay: Antibacterial activity against Escherichia coli R477-100 by double-microdilution method; type: functional
[6] = tested on: Bacillus subtilis; assay: Antibacterial activity against aminoglycosides-susceptible Bacillus subtilis ATCC 6633 by double-microdilution method; type: functional
[7] = tested on: Escherichia coli; assay: Resistance index, MIC for aminoglycosides-resistant Escherichia coli XL1-blue harboring pSF815 expressing AAC(6')-APH(2'') enzyme to MIC for Escherichia coli XL1-blue; type: functional; method in brief: as §1
[8] = tested on: Escherichia coli; assay: Antibacterial activity against Escherichia coli BL21 by double-microdilution method; type: functional
[9] = tested on: Staphylococcus aureus; assay: Antibacterial activity against methicillin-resistant Staphylococcus aureus ATCC 43300 by double-microdilution method; type: functional
[10] = tested on: Escherichia coli; assay: Antibacterial activity against Escherichia coli XL1-blue by double-microdilution method; type: functional
[11] = Activity at aminoglycoside 3'-phosphotransferase 3a
[12] = Ratio of kcat/km for aminoglycoside 3'-phosphotransferase 3a
[13] = tested on: Escherichia coli; assay: Antibacterial activity against Escherichia coli ATCC 25922 by double-microdilution method; type: functional
[14] = tested on: Escherichia coli; assay: Antibacterial activity against kanamycin-resistant Escherichia coli AG100B expressing aminoglycosides resistant APH(3')-1 enzyme by double-microdilution method; type: functional
[15] = tested on: Escherichia coli; assay: Antibacterial activity against aminoglycosides-resistant Escherichia coli XL1-blue harboring pSF815 expressing AAC(6')-APH(2'') enzyme by double-microdilution method; type: functional
[16] = tested on: Escherichia coli; assay: Resistance index, MIC for aminoglycosides-resistant Escherichia coli BL21 harboring pETSACG1 expressing APH(3')-3a enzyme to MIC for Escherichia coli BL21; type: functional; method in brief: as §1
[17] = Inhibition of Escherichia coli topoisomerase 4 assessed as reduction in supercoiled pBR322 DNA relaxation activity after 30 mins by electrophoresis
Method in brief: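 E. coli TopoIV relaxation of supercoiled pBR322 in 40 mM HEPES-KOH pH 7.6 with 100 mM potassium glutamate, 10 mM Mg(OAc)₂, 10 mM DTT, 1 mM ATP and 50 µg/mL albumin. Incubated 37 °C for 30 min, stopped with EDTA, loading dye and chloroform/isoamyl alcohol, then run on 1% agarose. Supercoiled DNA percentage was quantified from gel images. IC50 is the 50% reduction versus drug-free control.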

[18] = Inhibition of Escherichia coli DNA gyrase assessed as reduction in relaxed pBR322 DNA supercoiling activity after 1 hr by electrophoresis
Method in brief: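 Supercoiling of relaxed pBR322 (12.5 ng/µL) by E. coli DNA gyrase in 35 mM Tris-Cl pH 7.5 with 24 mM KCl, 4 mM MgCl₂, 2 mM DTT, 1.8 mM spermidine, 1 mM ATP, 6.5% glycerol and 0.1 mg/mL BSA. Incubated 37 °C for 1 h, stopped with loading dye plus chloroform/isoamyl alcohol, and resolved on 1% agarose. IC50 is the concentration halving activity versus drug-free control.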

[19] = tested on: Escherichia coli; assay: Inhibition of protein synthesis in Escherichia coli S30 extracts assessed as luciferase activity after 1 hr by coupled transcription/translation assay; type: functional; conditions: Escherichia coli, 1 h; read-out: IC50
Method in brief: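 Coupled transcription/translation of the pBESTluc plasmid in E. coli S30 extract with varying compound concentrations, 37 °C for 60 min. Reactions were cooled on ice, diluted in Tris-phosphate pH 7.8 reagent, and luciferase luminescence was read immediately after substrate addition. IC50 came from concentration-response curves fitted to at least two independent experiments.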

SMILES	MIC [1] [µg/mL]	MIC [2] [µg/mL]	Ratio [3]	MIC [4] [µg/mL]	MIC [5] [µg/mL]	MIC [6] [µg/mL]	Ratio [7]	MIC [8] [µg/mL]	MIC [9] [µg/mL]	MIC [10] [µg/mL]	Km [11] [µM]	kcat [11] [s⁻¹]	kcat/Km [12] [×10⁴ /M/s]	MIC [13] [µg/mL]	MIC [14] [µg/mL]	MIC [15] [µg/mL]	Ratio [16]	IC50 [19] [µM]	IC50 ([17]; read-out: IC50) [µM]	IC50 ([18]; read-out: IC50) [µM]	further results
NC[C@@H]1O[C@H](O[C@H]2[C@@H](O)[C@H](O[C@@H]3[C@@H](O)[C@H](N)C[C@H](N)[C@H]3O[C@H]3O[C@H](CN)[C@@H](O)[C@H](O)[C@H]3N)O[C@@H]2C(=O)NCc2cn(CC(O)CN3CCN(c4cc5c(cc4F)c(=O)c(C(=O)O)cn5C4CC4)CC3)nn2)[C@H](N)[C@@H](O)[C@@H]1O (stereo partly specified)	0.75 (≈ 0.684 µM)	12 (≈ 10.9 µM)	2	0.2 (≈ 0.182 µM)	6 (≈ 5.47 µM)	3 (≈ 2.74 µM)	8	0.2 (≈ 0.182 µM)	12 (≈ 10.9 µM)	6 (≈ 5.47 µM)	86.8	2.5	2.9	3 (≈ 2.74 µM)	12 (≈ 10.9 µM)	48 (≈ 43.8 µM)	1				
NC[C@@H]1O[C@H](O[C@H]2[C@@H](O)[C@H](O[C@@H]3[C@@H](O)[C@H](N)C[C@H](N)[C@H]3O[C@H]3O[C@H](CN)[C@@H](O)[C@H](O)[C@H]3N)O[C@@H]2CO)[C@H](N)[C@@H](O)[C@@H]1O [FRAMYCETIN]	96 (≈ 156 µM)	96 (≈ 156 µM)	16	48 (≈ 78.1 µM)	24 (≈ 39 µM)	1.5 (≈ 2.44 µM)	>64	6 (≈ 9.76 µM)	384 (≈ 625 µM)	6 (≈ 9.76 µM)	5.7	2.4	42	48 (≈ 78.1 µM)	384 (≈ 625 µM)	> 384	8	10.5			IC50 [17]: Not Active; IC50 [18]: Not Active
NC[C@@H]1O[C@H](O[C@H]2[C@@H](O)[C@H](O[C@@H]3[C@@H](O)[C@H](N)C[C@H](N)[C@H]3O[C@H]3O[C@H](CN)[C@@H](O)[C@H](O)[C@H]3N)O[C@@H]2COCc2cn(CCN3CCN(c4cc5c(cc4F)c(=O)c(C(=O)O)cn5C4CC4)CC3)nn2)[C@H](N)[C@@H](O)[C@@H]1O	0.38 (≈ 0.361 µM)	12 (≈ 11.4 µM)	4	0.2 (≈ 0.19 µM)	3 (≈ 2.85 µM)	0.75 (≈ 0.712 µM)	4	0.2 (≈ 0.19 µM)	6 (≈ 5.7 µM)	3 (≈ 2.85 µM)				3 (≈ 2.85 µM)	12 (≈ 11.4 µM)	12 (≈ 11.4 µM)	1	18.1	7.9	0.041	
NC[C@@H]1O[C@H](O[C@H]2[C@@H](O)[C@H](O[C@@H]3[C@@H](O)[C@H](N)C[C@H](N)[C@H]3O[C@H]3O[C@H](CN)[C@@H](O)[C@H](O)[C@H]3N)O[C@@H]2C(=O)Nc2ccc(-c3cn(Cc4ccc(CN5CCN(c6cc7c(cc6F)c(=O)c(C(=O)O)cn7C6CC6)CC5)cc4)nn3)cc2)[C@H](N)[C@@H](O)[C@@H]1O	0.75 (≈ 0.623 µM)	3 (≈ 2.49 µM)	1	0.4 (≈ 0.332 µM)	1.5 (≈ 1.25 µM)	1.5 (≈ 1.25 µM)	8	0.4 (≈ 0.332 µM)	3 (≈ 2.49 µM)	3 (≈ 2.49 µM)				3 (≈ 2.49 µM)	3 (≈ 2.49 µM)	24 (≈ 19.9 µM)	1	16.7	0.55	0.085	
